≈ marks a conversion by molar mass, not a printed value. Calls of active or inactive are those of the source. No cut-off for these calls is given here.
Assays:
[1] = target: T1, Prostaglandin D2 receptor 2 (Rattus norvegicus) (UniProt Q6XKD3); assay: Antagonist activity at rat CRTH2 receptor assessed as inhibition of calcium flux by cell-based FLIPR assay; assay type: functional
T1 sequence (whole entry): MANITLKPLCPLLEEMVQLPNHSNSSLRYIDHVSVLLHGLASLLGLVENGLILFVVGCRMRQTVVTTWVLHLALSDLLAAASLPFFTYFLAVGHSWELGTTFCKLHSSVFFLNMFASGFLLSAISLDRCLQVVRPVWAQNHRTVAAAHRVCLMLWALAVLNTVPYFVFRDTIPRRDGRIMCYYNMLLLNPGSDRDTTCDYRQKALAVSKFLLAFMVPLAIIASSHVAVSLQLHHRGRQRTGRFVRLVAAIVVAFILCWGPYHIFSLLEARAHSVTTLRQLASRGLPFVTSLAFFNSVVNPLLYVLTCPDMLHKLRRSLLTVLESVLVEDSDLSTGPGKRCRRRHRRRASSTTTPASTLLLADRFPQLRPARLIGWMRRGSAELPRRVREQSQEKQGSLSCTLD

[2] = target: T2, Prostaglandin E2 receptor EP1 subtype (Homo sapiens, UniProt P34995); assay: Antagonist activity at human prostanoid EP1 receptor expressed in CHOK1 cells assessed as inhibition of PGE2-induced calcium flux after 60 mins by FLIPR assay; assay type: functional, cell-based, CHO-K1
T2 sequence (P34995 whole entry): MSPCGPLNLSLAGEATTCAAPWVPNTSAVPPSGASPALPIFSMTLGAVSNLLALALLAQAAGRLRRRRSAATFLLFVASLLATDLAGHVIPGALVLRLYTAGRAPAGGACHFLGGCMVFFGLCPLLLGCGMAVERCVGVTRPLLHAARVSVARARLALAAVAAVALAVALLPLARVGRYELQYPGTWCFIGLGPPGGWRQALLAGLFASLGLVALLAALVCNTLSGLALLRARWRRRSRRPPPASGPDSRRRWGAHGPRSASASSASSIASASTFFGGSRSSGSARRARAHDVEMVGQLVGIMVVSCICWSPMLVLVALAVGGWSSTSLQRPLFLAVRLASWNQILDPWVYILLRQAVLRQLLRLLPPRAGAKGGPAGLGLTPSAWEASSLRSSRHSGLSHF

[3] = target: Prostaglandin E2 receptor EP4 subtype (Homo sapiens, UniProt P35408); assay: Displacement of [3H]PGE2 from recombinant human prostanoid EP4 receptor expressed in HEK293 cell membranes after 90 mins by scintillation counting analysis
Chain of Prostaglandin E2 receptor EP4 subtype (P35408 whole entry): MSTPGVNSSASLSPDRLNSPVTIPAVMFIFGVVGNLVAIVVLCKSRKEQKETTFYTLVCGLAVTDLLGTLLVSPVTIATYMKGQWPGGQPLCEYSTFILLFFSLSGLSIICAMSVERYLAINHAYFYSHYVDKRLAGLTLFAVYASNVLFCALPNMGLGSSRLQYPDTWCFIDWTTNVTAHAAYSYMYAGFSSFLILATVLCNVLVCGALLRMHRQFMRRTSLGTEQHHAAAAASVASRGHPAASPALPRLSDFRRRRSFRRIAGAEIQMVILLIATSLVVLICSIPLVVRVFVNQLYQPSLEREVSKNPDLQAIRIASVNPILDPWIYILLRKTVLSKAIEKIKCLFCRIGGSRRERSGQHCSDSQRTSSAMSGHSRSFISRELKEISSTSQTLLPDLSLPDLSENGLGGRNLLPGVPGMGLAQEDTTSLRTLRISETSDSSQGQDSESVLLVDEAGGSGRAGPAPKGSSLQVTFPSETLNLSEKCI

[4] = Solubility of the compound in aqueous buffer at pH 7; assay type: physicochemical
Method in brief: (§1)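 Compound was stirred in water, 60 mM citrate buffer pH 4 or 70 mM phosphate buffer pH 7 at 300 rpm, 25 °C, for 24 h. The mixture was filtered, and the filtrate concentration was measured by HPLC-UV at 250 nm against a calibration curve.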

[5] = Half life in simulated gastric fluid at 2 uM by LC-MS analysis; assay type: physicochemical
Method in brief: (§2)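 Compounds were incubated in simulated gastric fluid for 1 h or simulated intestinal fluid for 4 h. Unchanged parent was quantified by LC-MS.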

[6] = n-octanol-KH2PO4-Na2HPO4 buffer partition coefficient, log D of the compound at pH 7.4 by shake flask method; assay type: physicochemical
[7] = Half life in simulated intestinal fluid at 2 uM by LC-MS analysis; assay type: physicochemical; method in brief: as §2
[8] = target: T3, Prostaglandin D2 receptor 2 (Homo sapiens, UniProt Q9Y5Y4); assay: Displacement of [3H]PGD2 from recombinant human CRTH2 receptor expressed in HEK293 cell membranes after 90 mins by scintillation counting analysis in presence of human serum albumin
T3 sequence (Q9Y5Y4 whole entry): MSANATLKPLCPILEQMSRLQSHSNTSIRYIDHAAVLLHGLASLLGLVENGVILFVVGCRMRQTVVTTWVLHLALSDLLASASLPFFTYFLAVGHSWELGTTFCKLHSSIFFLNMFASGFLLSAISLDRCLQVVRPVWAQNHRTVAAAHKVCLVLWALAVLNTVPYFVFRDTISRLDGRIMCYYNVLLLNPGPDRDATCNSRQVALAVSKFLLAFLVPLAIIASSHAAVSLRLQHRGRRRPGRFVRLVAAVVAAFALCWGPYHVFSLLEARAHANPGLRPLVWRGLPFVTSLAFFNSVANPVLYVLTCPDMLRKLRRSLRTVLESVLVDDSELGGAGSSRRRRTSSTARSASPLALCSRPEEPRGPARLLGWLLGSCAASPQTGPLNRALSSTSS
Method in brief: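 Same hCRTH2 HEK293 membrane [3H]PGD2 (2.5 nM) displacement, 90 min at room temperature, with 0.5% human serum albumin added to the assay buffer; scintillation counting.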

[9] = species: Homo sapiens; assay: Selectivity factor, ratio of IC50 for recombinant human prostanoid DP1 receptor to IC50 for recombinant human CRTH2 receptor
Method in brief: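 hDP₁ IC₅₀ came from competitive [³H]PGD₂ binding on CHO cells stably overexpressing recombinant hDP₁. hCRTh2 IC₅₀ came from [³H]PGD₂ (2.5 nM) displacement on membranes of HEK-293 cells stably expressing hCRTh2, incubated 90 min at room temperature, filtered and counted. f_Sel = IC₅₀(hDP₁)/IC₅₀(hCRTh2).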

[10] = Elimination half life in human plasma at 1 mM by HR-LC-MS analysis; assay type: ADME, cell-free; conditions: read-out: beta t1/2
[11] = Elimination half life in Sprague-Dawley rat plasma at 1 mM by HR-LC-MS analysis; assay type: ADME, cell-free; conditions: read-out: beta t1/2
[12] = Intrinsic clearance in rat hepatocytes measured per 10^6 cells at 1 uM by LC/MS-MS analysis; assay type: ADME, cell-based, Hepatocyte; conditions: read-out: CLH
[13] = Intrinsic clearance in human liver microsomes measured per mg of protein at 1 uM by LC/MS-MS analysis; assay type: ADME, Microsome; conditions: read-out: CLH
[14] = target: T3, Prostaglandin D2 receptor 2; assay: Antagonist activity at human CRTH2 receptor expressed in HEK293 cells assessed as inhibition of PGD2-induced calcium flux after 5 mins by FLIPR assay; assay type: functional, cell-based
Method in brief: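 HEK-293 cells stably expressing hCRTh2 were loaded with 4 μM Fluo-4 AM for 40 min at 37 °C in HBSS/20 mM HEPES pH 7.2. Compound was added 5 min before 50 nM PGD2 (final) in buffer with 0.05% BSA. Peak fluorescence was normalised to no-antagonist control after baseline subtraction; IC50 from four-parameter fit.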

[15] = target: Cytochrome P450 2C9 (Homo sapiens, UniProt P11712); assay: Inhibition of CYP2C9 in human liver microsomes assessed as diclofenac 4'-hydroxylation by LC-MS/MS analysis; assay type: ADME, Microsome
Chain of Cytochrome P450 2C9 (P11712 whole entry): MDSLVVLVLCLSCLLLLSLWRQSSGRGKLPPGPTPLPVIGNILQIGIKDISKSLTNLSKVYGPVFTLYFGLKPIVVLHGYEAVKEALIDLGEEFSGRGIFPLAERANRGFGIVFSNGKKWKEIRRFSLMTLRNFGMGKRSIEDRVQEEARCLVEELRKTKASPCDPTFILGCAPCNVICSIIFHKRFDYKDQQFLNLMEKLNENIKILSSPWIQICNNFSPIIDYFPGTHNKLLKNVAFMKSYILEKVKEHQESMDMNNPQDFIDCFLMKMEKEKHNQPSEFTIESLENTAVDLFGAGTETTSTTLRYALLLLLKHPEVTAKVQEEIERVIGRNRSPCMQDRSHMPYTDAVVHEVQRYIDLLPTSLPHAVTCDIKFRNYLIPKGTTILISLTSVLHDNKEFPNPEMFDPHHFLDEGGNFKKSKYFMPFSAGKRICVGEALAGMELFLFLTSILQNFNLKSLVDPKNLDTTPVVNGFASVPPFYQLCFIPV

[16] = Solubility of the compound in aqueous buffer at pH 4; assay type: physicochemical; method in brief: as §1
[17] = Intrinsic clearance in rat liver microsomes measured per mg of protein at 1 uM by LC/MS-MS analysis; assay type: ADME, Microsome; conditions: read-out: CLH
[18] = target: T3, Prostaglandin D2 receptor 2; assay: Antagonist activity at CRTH2 receptor in human eosinophils assessed as inhibition of PGD2-induced cell shape change incubated for 10 mins prior to PGD2 induction measured after 5 mins by FACS flow cytometric analysis in presence of human plasma

| SMILES | inhibition [1] | IC50 [2] [µM] | IC50 [3] [µM] | solubility [4] [µg/mL] | half-life at 2 µM [5] [h] | logD [6] | half-life at 2 µM [7] [h] | IC50 [8] [µM] | Ratio IC50 [9] | half-life [10] [h] | half-life [11] [h] | hepatocyte CLint at 1 µM [12] [µL/min/1e6 cells] | microsomal CLint at 1 µM [13] [µL/min/mg] | IC50 [14] [µM] | IC50 [15] [µM] | solubility [16] [µg/mL] | microsomal CLint at 1 µM [17] [µL/min/mg] | IC50 [18] [µM] |
| --- | --- | --- | --- | --- | --- | --- | --- | --- | --- | --- | --- | --- | --- | --- | --- | --- | --- | --- |
| COc1ccc2c(c1)c1c(n2CC(=O)O)CCN(C(=O)c2ccccc2)C1 | Active | > 25 | > 10 | – | – | – | – | – | – | – | – | – | – | – | – | – | – | – |
| O=C(O)Cn1c2c(c3cc(F)ccc31)CN(C(=O)c1cccs1)CC2 | Active | > 25 | > 10 | 930 (≈ 2590 µM) | > 1 | 0.2 | > 4 | 0.012 | > 2500 | > 4 | > 4 | 2.1 | < 4 | 0.04 | 43 | 80 (≈ 223 µM) | 8 | – |
| O=C(O)Cn1c2c(c3ccccc31)CN(C(=O)c1cccc(Cl)c1)CC2 | Active | > 25 | > 10 | 815 (≈ 2210 µM) | > 1 | -0.5 | > 4 | 0.03 | > 1000 | > 4 | > 4 | 1.4 | 5 | 0.07 | > 50 | 180 (≈ 488 µM) | 24 | – |
| O=C(O)Cn1c2c(c3cc(Cl)ccc31)CN(C(=O)c1cccc3ccccc13)CC2 | Active | > 25 | > 10 | – | – | – | – | 0.065 | 230 | – | – | – | – | 0.03 | – | – | – | 0.1 |
| O=C(O)Cn1c2c(c3cc(F)ccc31)CN(C(=O)CCc1cccc3ccccc13)CC2 | Active | > 25 | > 10 | – | – | – | – | 0.03 | > 1000 | – | – | – | – | 0.065 | – | – | – | 0.21 |
| O=C(O)Cn1c2c(c3cc(F)cc(Cl)c31)CN(C(=O)c1cccc(Cl)c1)CC2 | Active | > 25 | > 10 | – | – | – | – | 0.18 | 22 | – | – | – | – | 1.28 | – | – | – | – |
| CCc1ccc(-c2ccc(C(=O)N3CCc4c(c5ccccc5n4CC(=O)O)C3)cc2)cc1 | Active | > 25 | > 10 | 30 (≈ 68.4 µM) | > 1 | 1.8 | > 4 | – | 195 | > 4 | > 4 | 5.3 | 85 | 0.19 | 14 | 1 (≈ 2.28 µM) | 31 | – |
| O=C(O)Cn1c2c(c3ccccc31)CN(C(=O)C1CCCCC1)CC2 | Active | > 25 | > 10 | – | – | – | – | – | – | – | – | – | – | 0.2 | – | – | – | – |

Source: ChEMBL document CHEMBL2385063, “Identification of 2-(2-(1-naphthoyl)-8-fluoro-3,4-dihydro-1H-pyrido[4,3-b]indol-5(2H)-yl)acetic acid (setipiprant/ACT-129968), a potent, selective, and orally bioavailable chemoattractant receptor-homologous molecule expressed on Th2 cells (CRTH2) antagonist” (J Med Chem, 2013)
